Values after ≈ are worked out from the molar mass of the structure shown. Active and inactive are the calls of the source. No cut-off for these calls is given here.
What was measured:
[1] = Toxicity in Caenorhabditis elegans infected with methicillin-resistant Staphylococcus aureus assessed as effect on nematode larvae viability by measuring decrease in formazan production at 3.13 to 1.56 uM after 24 hrs by MTT assay
[2] = system: Staphylococcus aureus; test: Antibacterial activity against NEO-sensitive Staphylococcus aureus 6538 after 15 to 20 hrs by CLSI protocol based microdilution assay; assay type: functional
In short: (§1)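 CLSI broth microdilution MIC in triplicate on exponential-phase cells, ~3×10^5 cells per mL in cation-adjusted Mueller-Hinton broth. Compound was added from 10× stocks in 10% DMSO as serial 2-fold dilutions, final 50 to 0.78 μM. Plates were incubated at 37 °C, humidified, 15-20 h. Growth was read as absorbance at 595 nm, and percent inhibition was averaged over triplicates.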

[3] = system: Staphylococcus aureus; test: Antibacterial activity against NEO-sensitive Staphylococcus aureus NRS77 after 15 to 20 hrs by CLSI protocol based microdilution assay; assay type: functional; in short: as §1
[4] = Toxicity in Caenorhabditis elegans infected with methicillin-resistant Staphylococcus aureus assessed as effect on nematode larvae viability by measuring decrease in formazan production at 6.25 to 50 uM after 24 hrs by MTT assay relative to control
[5] = system: Escherichia coli; test: Antibacterial activity against NEO-sensitive Escherichia coli ATCC 25922 at 6.25 uM after 15 to 20 hrs by CLSI protocol based microdilution assay relative to control; assay type: functional
In short: (§2)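 Single-concentration screen at 6.25 μM against exponential-phase cultures, in duplicate, with NEO as reference. Enterococcus was grown in BHI broth, M. smegmatis in TS broth with 0.05% Tween 80, and all other strains in TS broth. The 1% DMSO water vehicle was added to broth (background) and culture (growth control). Incubation was 37 °C, humidified, 15-20 h. Result is percent growth inhibition.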

[6] = system: Staphylococcus aureus; test: Antibacterial activity against NEO-sensitive Staphylococcus aureus C1 after 15 to 20 hrs by CLSI protocol based microdilution assay; assay type: functional; in short: as §1
[7] = Antibacterial activity against NEO-sensitive Enterobacter cloacae 13047 at 6.25 uM after 15 to 20 hrs by CLSI protocol based microdilution assay relative to control; assay type: functional, Enterobacter cloacae subsp. cloacae, ATCC 13047; in short: as §2
[8] = system: Staphylococcus aureus; test: Antibacterial activity against NEO-sensitive Staphylococcus aureus C2 after 15 to 20 hrs by CLSI protocol based microdilution assay; assay type: functional; in short: as §1
[9] = system: Escherichia coli; test: Antibacterial activity against multidrug-resistant Escherichia coli H4H at 6.25 uM after 15 to 20 hrs by CLSI protocol based microdilution assay relative to control; assay type: functional
In short: (§3)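 Exponential-phase cultures were exposed to 6.25 μM compound in duplicate with neomycin as reference, at 37 °C in a humidified incubator for 15-20 h. Broth and culture controls received sterile water with 1% DMSO. Percent growth inhibition was calculated against the growth and background controls.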

[10] = system: Staphylococcus aureus; test: Antibacterial activity against methicillin-resistant Staphylococcus aureus SU-5 after 15 to 20 hrs by CLSI protocol based microdilution assay; assay type: functional
In short: (§4)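 CLSI broth microdilution on exponential-phase bacteria at ~3×10^5 cells/mL in cation-adjusted Mueller-Hinton broth. Serial 2-fold dilutions gave final concentrations of 50 to 0.78 μM; compound stocks were 10× in 10% DMSO. Incubated at 37 °C for 15-20 h, growth read at A595. Percent inhibition averaged over triplicates; MIC in μM.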

[11] = system: Staphylococcus aureus; test: Antibacterial activity against methicillin-resistant Staphylococcus aureus A960649 after 15 to 20 hrs by CLSI protocol based microdilution assay; assay type: functional; in short: as §4
[12] = system: Escherichia coli; test: Antibacterial activity against NEO-sensitive Escherichia coli harboring TolC mutant after 15 to 20 hrs by CLSI protocol based microdilution assay; assay type: functional; in short: as §4
[13] = system: Bacillus anthracis; test: Antibacterial activity against NEO-sensitive Bacillus anthracis BA852 after 15 to 20 hrs by CLSI protocol based microdilution assay; assay type: functional; in short: as §4
[14] = system: Ribosomal RNA A-site; test: Binding affinity to rRNA-A site in Escherichia coli S30 extract assessed as inhibition of protein translation after 20 mins; assay type: nucleic-acid assay
[15] = system: Staphylococcus epidermidis; test: Antibacterial activity against NEO-sensitive Staphylococcus epidermidis 12384 after 15 to 20 hrs by CLSI protocol based microdilution assay; assay type: functional; in short: as §4
[16] = system: Staphylococcus aureus; test: Antibacterial activity against NEO-sensitive Staphylococcus aureus harboring NorA mutant after 15 to 20 hrs by CLSI protocol based microdilution assay; assay type: functional; in short: as §4
[17] = system: Ribosomal RNA A-site; test: Binding affinity to rRNA-A site in human MDA-MB-231 cells assessed as inhibition of protein translation; assay type: cell-based
[18] = system: Staphylococcus aureus; test: Antibacterial activity against methicillin-resistant Staphylococcus aureus M0602 after 15 to 20 hrs by CLSI protocol based microdilution assay; assay type: functional; in short: as §4
[19] = system: Streptococcus pyogenes; test: Antibacterial activity against NEO-resistant Streptococcus pyogenes C203 after 15 to 20 hrs by CLSI protocol based microdilution assay; assay type: functional; in short: as §4
[20] = system: Escherichia coli; test: Antibacterial activity against multidrug-resistant Escherichia coli H4H after 15 to 20 hrs by CLSI protocol based microdilution assay; assay type: functional; in short: as §4
[21] = system: Mycolicibacterium smegmatis; test: Antibacterial activity against NEO-sensitive Mycobacterium smegmatis after 15 to 20 hrs by CLSI protocol based microdilution assay; assay type: functional; in short: as §4
[22] = system: Escherichia coli; test: Antibacterial activity against NEO-sensitive Escherichia coli ATCC 25922 after 15 to 20 hrs by CLSI protocol based microdilution assay; assay type: functional; in short: as §4
[23] = system: Staphylococcus aureus; test: Antibacterial activity against NEO-sensitive Staphylococcus aureus 25923 after 15 to 20 hrs by CLSI protocol based microdilution assay; assay type: functional; in short: as §4
[24] = system: Staphylococcus aureus; test: Antibacterial activity against methicillin-resistant Staphylococcus aureus 33591 after 15 to 20 hrs by CLSI protocol based microdilution assay; assay type: functional; in short: as §4
[25] = system: Escherichia coli; test: Antibacterial activity against Escherichia coli O157:H7 at 6.25 uM after 15 to 20 hrs by CLSI protocol based microdilution assay relative to control; assay type: functional; in short: as §3

Structure (SMILES) | MIC [3] [µM] | Activity [5] [%] | MIC [6] [µM] | Activity [7] [%] | MIC [8] [µM] | Activity [9] | MIC [10] [µM] | MIC [11] [µM] | MIC [12] [µM] | MIC [13] [µM] | IC50 [14] [µM] | MIC [15] [µM] | MIC [16] [µM] | IC50 [17] [µM] | MIC [18] [µM] | MIC [19] | MIC [20] [µM] | MIC [21] [µM] | MIC [22] [µM] | Activity [25] [%] | further results
NC[C@@H]1O[C@H](O[C@H]2[C@@H](O)[C@H](O[C@@H]3[C@@H](O)[C@H](N)C[C@H](N)[C@H]3O[C@H]3O[C@H](CN)[C@@H](O)[C@H](O)[C@H]3N)O[C@@H]2CSCCNC(=O)CCc2ccc3ccc4cccc5ccc2c3c45)[C@H](N)[C@@H](O)[C@@H]1O | 6.3 (≈ 5.86 µg/mL) | 0 | 25 (≈ 23.3 µg/mL) | 0 | 12.5 (≈ 11.6 µg/mL) | inactive | – | – | – | – | – | – | – | – | – | – | – | – | – | – | Activity [1]: Non-Toxic; MIC [2]: 12.5 µM (≈ 11.6 µg/mL); Activity [4]: 50 to 75%
NC[C@@H]1O[C@H](O[C@H]2[C@@H](O)[C@H](O[C@@H]3[C@@H](O)[C@H](N)C[C@H](N)[C@H]3O[C@H]3O[C@H](CN)[C@@H](O)[C@H](O)[C@H]3N)O[C@@H]2CSCCNC(=O)Cc2ccc3ccc4cccc5ccc2c3c45)[C@H](N)[C@@H](O)[C@@H]1O | 3.2 (≈ 2.93 µg/mL) | 0 | 12.5 (≈ 11.5 µg/mL) | 5 | 12.5 (≈ 11.5 µg/mL) | – | 25 (≈ 22.9 µg/mL) | 12.5 (≈ 11.5 µg/mL) | 6.25 (≈ 5.73 µg/mL) | 6.25 (≈ 5.73 µg/mL) | 0.269 | 6.25 (≈ 5.73 µg/mL) | 6.25 to 12.5 (≈ 5.73 to 11.5 µg/mL) | 0.269 | 25 (≈ 22.9 µg/mL) | inactive | > 25 | 6.25 (≈ 5.73 µg/mL) | > 25 | – | Activity [1]: Non-Toxic; Activity [4]: 50 to 75%
NC[C@@H]1O[C@H](O[C@H]2[C@@H](O)[C@H](O[C@@H]3[C@@H](O)[C@H](N)C[C@H](N)[C@H]3O[C@H]3O[C@H](CN)[C@@H](O)[C@H](O)[C@H]3N)O[C@@H]2CNC(=O)CCCc2ccc3ccc4cccc5ccc2c3c45)[C@H](N)[C@@H](O)[C@@H]1O | – | 8 | – | 5 | – | 0% | 25 (≈ 22.1 µg/mL) | 12.5 (≈ 11 µg/mL) | 12.5 (≈ 11 µg/mL) | 12.5 (≈ 11 µg/mL) | – | 12.5 (≈ 11 µg/mL) | 12.5 (≈ 11 µg/mL) | – | 25 (≈ 22.1 µg/mL) | 25 µM (≈ 22.1 µg/mL) | > 25 | 12.5 (≈ 11 µg/mL) | > 25 | 0 | MIC [23]: 12.5 µM (≈ 11 µg/mL); MIC [24]: 12.5 µM (≈ 11 µg/mL)
NC[C@@H]1O[C@H](O[C@H]2[C@@H](O)[C@H](O[C@@H]3[C@@H](O)[C@H](N)C[C@H](N)[C@H]3O[C@H]3O[C@H](CN)[C@@H](O)[C@H](O)[C@H]3N)O[C@@H]2CSCCNC(=S)NCCCCCCNC(=O)CCCc2ccc3ccc4cccc5ccc2c3c45)[C@H](N)[C@@H](O)[C@@H]1O | – | 11 | – | 29 | – | 5 - 30% | 50 (≈ 55.1 µg/mL) | 25 (≈ 27.6 µg/mL) | 1.56 to 3.13 (≈ 1.72 to 3.45 µg/mL) | 3.13 (≈ 3.45 µg/mL) | 0.213 | 3.13 (≈ 3.45 µg/mL) | 6.25 (≈ 6.89 µg/mL) | 0.213 | 25 to 50 (≈ 27.6 to 55.1 µg/mL) | inactive | > 25 | 6.25 (≈ 6.89 µg/mL) | > 25 | 0 | MIC [23]: 6.25 µM (≈ 6.89 µg/mL); MIC [24]: 25 µM (≈ 27.6 µg/mL)
NC[C@@H]1O[C@H](O[C@H]2[C@@H](O)[C@H](O[C@@H]3[C@@H](O)[C@H](N)C[C@H](N)[C@H]3O[C@H]3O[C@H](CN)[C@@H](O)[C@H](O)[C@H]3N)O[C@@H]2CNC(=O)Cc2ccc3ccc4cccc5ccc2c3c45)[C@H](N)[C@@H](O)[C@@H]1O | > 25 | 7 | > 25 | 0 | > 25 | inactive | – | – | – | – | 1.28 | – | – | 1.2 to 1.28 | – | – | – | – | – | 0 | MIC [2]: > 25 µM
NC[C@@H]1O[C@H](O[C@H]2[C@@H](O)[C@H](O[C@@H]3[C@@H](O)[C@H](N)C[C@H](N)[C@H]3O[C@H]3O[C@H](CN)[C@@H](O)[C@H](O)[C@H]3N)O[C@@H]2CSCCNC(=O)CCCc2ccc3ccc4cccc5ccc2c3c45)[C@H](N)[C@@H](O)[C@@H]1O | – | 7 | – | 0 | – | <=30% | 25 (≈ 23.6 µg/mL) | 12.5 (≈ 11.8 µg/mL) | 6.25 (≈ 5.9 µg/mL) | 6.25 (≈ 5.9 µg/mL) | 0.927 | 6.25 (≈ 5.9 µg/mL) | 6.25 to 12.5 (≈ 5.9 to 11.8 µg/mL) | 0.927 | 25 (≈ 23.6 µg/mL) | 50 µM (≈ 47.2 µg/mL) | > 25 | 6.25 (≈ 5.9 µg/mL) | > 25 | 3 | MIC [23]: 12.5 µM (≈ 11.8 µg/mL); MIC [24]: 12.5 µM (≈ 11.8 µg/mL)

Source: ChEMBL document CHEMBL4330087, “Synthesis, antimicrobial activity, attenuation of aminoglycoside resistance in MRSA, and ribosomal A-site binding of pyrene-neomycin conjugates” (Eur J Med Chem, 2019)
